In ChEMBL document CHEMBL4513216, “Probing the Open Global Health Chemical Diversity Library for Multistage-Active Starting Points for Next-Generation Antimalarials” (ACS Infect Dis, 2020):

Test: Toxicity liver stage against HepG2, at 10uM
Type: cell-based
Design: test concentration 10 uM, cell line HepG2-A16-CD81EGFP
Settings: human, HepG2-A16-CD81EGFP cells; read-out: INHIBITION
Summary of the method: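 Uninfected HepG2-A16-CD81EGFP cells, 3 × 10^3 per well, 1536-well, plated on prespotted compound at 10 μM final, parasite-free screening media added to match infected plates; puromycin 10 μM positive, DMSO 0.5% negative; run in parallel with 48 h PbLuc assay at 37 °C, 5% CO2; viability by CellTiter-Glo luminescence, normalized to controls.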

| SMILES | cytotoxicity at 10 µM [%] |
| --- | --- |
| CSCC(CCO)NC(=O)Nc1cc(C)ccc1C (stereo not given) | -17 |
| O=C(c1coc(COc2cccc3cnccc23)n1)N1CCCCCC1 | -128 |
| CCO[C@@H]1CO[C@@]2(CCCN(C(=O)c3ccc(OC)c(F)c3)C2)C1 | 3.02 |
| Cc1ccc2c(c1)C1(CC(=O)Nc3[nH]ncc31)C(=O)N2C (stereo not given) | -1.6 |
| COc1ccc(COCC(O)CNC(=O)c2cccnc2)cc1 (stereo not given) | 7.94 |
| CNc1cc(C2CN(C(=O)c3ccn(C)n3)CCO2)nc(C)n1 (stereo not given) | 12.6 |
| CCn1cnnc1CNC(=O)N1CCN(c2cccs2)CC1 | -2.07 |
| CN(C)C[C@@H]1CN(C(=O)c2cc(F)ccc2F)C[C@@H]1CO | 7.45 |
| CC(NC(=O)N1CCC(n2cncn2)CC1)c1ccc(F)cc1F (stereo not given) | -9.88 |
| CS(=O)(=O)N1CCC(Oc2ccc(C(=O)NCCC(N)=O)cc2Cl)CC1 | -1.28 |
| COC(=O)NCC(=O)N(C)Cc1csc(C)n1 | 2.33 |
| Cc1nc(C)n(CC2CCCN(Cc3nc(C4CC4)no3)C2)n1 (stereo not given) | -7.76 |
| Cc1ncsc1-c1nc(Cc2cccs2)nn1C1CCN(C)CC1 | -4.51 |
| Cc1ccc(CN2CC[C@@H](N(C)C(C)C)[C@@H]2Cc2ccccc2)o1 | -3.52 |
| c1ccc2c(c1)CC(n1ccnc1-c1cc3n(n1)CCNC3)CO2 (stereo not given) | 4.58 |
| COc1cc(C)c(C(C)Nc2ncc(C(N)=O)cc2Cl)cc1OC (stereo not given) | 2.76 |
| CCn1ccnc1CN1CCCN(C(=O)Cc2ccc(C)nc2)CC1 | -1.92 |
| CC(C)C(NC(=O)Cn1nc2c(cc1=O)CCCC2)C(=O)O (stereo not given) | 7.63 |
| COCCn1cc(C(=O)N2CCCC2c2ccccc2C)ccc1=O (stereo not given) | 7.69 |
| NC(=O)C1CCCN(c2ccc(CNC(=O)c3csnn3)cc2)C1 (stereo not given) | -2.18 |
| CN1CCN(CC(CC(=O)Nc2ccc(Cl)cc2)C(=O)O)CC1 (stereo not given) | 2.83 |
| O=C(c1ccccn1)N1CCc2ncnc(N3CCOCC3)c2CC1 | 0.661 |

| SMILES | cytotoxicity at 10 µM [%] |
| --- | --- |
| CCC(C(=O)N(C)C)n1ccc2ncccc2c1=O (stereo not given) | 3.63 |
| CCN(C)S(=O)(=O)NCC1CCN(Cc2ccccc2C)CC1 | -4.93 |
| O=S(=O)(c1ccccc1)N1CCOCC(Cc2cccnc2)C1 (stereo not given) | 0.812 |
| Cc1occc1C(=O)N1C[C@@H]2OCCN(CCN3CCCC3)[C@@H]2C1 | -76.1 |
| Cc1ccc(-c2nc(CN3CCn4c(nnc4C4CC4)C3)cs2)o1 | -0.215 |
| Clc1cccc(-c2nc(CNC3CCc4ncnn4C3)co2)c1 (stereo not given) | 2.56 |
| O=C(c1cnc(O)cn1)N1CCCC1c1nc2cc(F)ccc2[nH]1 (stereo not given) | 7.72 |
| O=C(Nc1cnccn1)[C@@H]1C[C@H]2OCC[C@H]2N(c2ncc(F)cn2)C1 | 8.12 |
| Cc1ccc(NC2(C(=O)NCCCN)CCCC2)cc1 | 1.58 |
| CC(C)CCC1=NC2(CCN(C(=O)CN3CCCC3=O)CC2)C(=O)N1 | -3.07 |
| Cc1ccc(C(C(=O)NCCN2CCC(CO)CC2)N(C)C)cc1 (stereo not given) | -10.2 |
| Cc1ncsc1C(=O)N1CCCC1c1c(C)nn(C)c1Cl (stereo not given) | -1.9 |
| OC1(CN2CCCCC2)CCN(c2cc(C(F)(F)F)ccn2)C1 (stereo not given) | -2.22 |
| c1cncc(CN2CCC(NCCc3ccc4c(c3)CCO4)CC2)c1 | 5.41 |
| CC(=O)Nc1ccc(CNC(=O)CNCc2sc(C)nc2C)cc1 | 6.95 |
| O=C(Nc1cccnc1)NC1(c2cccc(F)c2)CC1 | 1.41 |
| CC1COCCN1Cc1nc(-c2ccc(F)cc2)no1 (stereo not given) | -9.4 |
| CC(c1nc(C2CC2)no1)N(C)Cc1ccc(Cl)cc1 (stereo not given) | 3.74 |
| COc1cccc(COCC(=O)N2CCCN(CC(N)=O)CC2)c1 | -7.04 |
| Cc1cc(C)n(CCCN(C)C(=O)CN2CC3(CCNCC3)OC2=O)n1 | 5.25 |
| COc1ccc2c(C)c(C(=O)N3CCC(NC(C)=O)C3)oc2c1 (stereo not given) | 7.72 |
| COc1cc(C)nc(N2CCN(C(=O)c3cccc(C#N)c3)CC2)n1 | -3.54 |

| SMILES | cytotoxicity at 10 µM [%] |
| --- | --- |
| CCc1nnc(CN(C)c2nc(C(C)C)nc3c2cnn3C)o1 | -9.52 |
| Cc1cccc(CN2C(=O)CO[C@@H]3CN(CCO)C[C@H]32)c1 | -14.1 |
| Cc1cnccc1-n1nc(C(C)C)nc1CCN(C)S(C)(=O)=O | -4.05 |
| Cc1nncn1CCNC(=O)C(C)(C)c1cccc(Cl)c1 | 8.55 |
| Cc1cccc(C(Nc2nccc(C)n2)C2CC2)n1 (stereo not given) | -2.67 |
| Cc1ccc(CS(=O)(=O)N2Cc3c(CN(C)C)nn(C)c3C2)cc1 | -98.2 |
| COc1cc(C)c(CN2CCc3nc4ccsc4c(=O)n3CC2)cc1C | -15.7 |
| CCOC(=O)c1nc(COc2ccc(CC(N)=O)cc2)no1 | -6.24 |
| CC(C(=O)N1CCCC1)N1CCC(c2nccn2CC2CCC2)CC1 (stereo not given) | -1.96 |
| CN(C(=O)CNC(=O)CC(C)(C)C)C1CCN(c2ccccn2)CC1 | 13.9 |
| NC(=O)C1CCN(C(=O)CCn2c(C(F)(F)F)cc3cccnc32)CC1 | -23.7 |
| NC(=O)CCCNC(=O)COc1ccccc1C(F)(F)F | 2.49 |
| CC(=O)N1CC[C@H]2OCC[C@@]2(C(=O)NCc2ccco2)C1 | 0.253 |
| O=c1[nH]c(=O)n(CC(O)c2ccc(F)cc2F)cc1Cl (stereo not given) | 2.64 |
| CCOc1ccc(CN2CCC(c3nc(C)cc(C)n3)C2)cc1CO (stereo not given) | 2.75 |
| CCc1cnc(N2CCC3(CC2)CCN(c2cnn(C)c2)C3=O)nc1 | -2.2 |
| CCn1cc(CN2CCCN(C(=O)Cc3cccs3)CC2)cn1 | -2.76 |
| c1cc(NC2CC3(CCN(Cc4cscn4)C3)C2)ncn1 (stereo not given) | -2.28 |
| O=C(NCc1cccnc1)C1=NOC2(CCCN(CCO)C2)C1 (stereo not given) | 5.66 |
| CCC1(O)CCCN(c2nc(-c3ccccn3)nc3c2c(C)nn3C)C1 (stereo not given) | 3.11 |
| Cc1n[nH]cc1CNC1(c2ccc(F)cc2)CCCC1 | 9.56 |
| CC(C)c1nn(C)c(N(C)C)c1CNCC(O)c1ccccc1 (stereo not given) | -1.83 |

| SMILES | cytotoxicity at 10 µM [%] |
| --- | --- |
| CCOCCCC(=O)NCc1cn2cc(Br)ccc2n1 | 2.73 |
| COc1ccnc(N2CCN(CC(O)CN3CCOCC3)CC2)n1 (stereo not given) | -3.44 |
| Cc1ccccc1CS(=O)(=O)NCCCN1CCCC1 | -7.49 |
| COc1ccc(CN2CCCC2Cn2nc(C)nc2C)cc1F (stereo not given) | 2.89 |
| CCO[C@@H]1CC[C@H]2[C@H]1OCCN2C(=O)C1CCOCC1 | -19.8 |
| COc1ccc(C(=O)C2CCCN(Cc3cc(C)n[nH]3)C2)c(OC)c1 (stereo not given) | -6.77 |
| O=C(NCCC1CCN(CC(F)(F)F)CC1)C1CCCOC1 (stereo not given) | 1.51 |
| Cc1ccc(C(N)=O)c(N2C[C@H]3OC(=O)N(C4CCCC4)[C@H]3C2)n1 | 5.54 |
| Fc1ccc(CN2CCCn3nnc(COCC4CC4)c3C2)cc1 | -109 |
| CCC(C)Oc1ccc(CNCCNC(C)=O)cc1Cl (stereo not given) | 1.12 |
| COc1ncc(C(=O)N(Cc2cnn(C)c2)C(C)C)cn1 | 4.23 |
| Cc1csc2ncnc(N3CCC(Cn4cc(C(C)(C)O)nn4)CC3)c12 | 49.2 |
| CCc1csc(C2CCCN(C(=O)c3ccc(OC)nc3)C2)n1 (stereo not given) | 4.65 |
| O=C1NCC2(CCCN(Cc3ccccc3F)C2)Oc2ccccc21 (stereo not given) | 6.12 |
| Cc1cc(C(F)F)nn1CC(=O)NCc1nccn1C | -2.17 |
| Cc1cccc(Nc2noc3c2CN(C(=O)c2ccn(C)n2)CC3)c1C | -0.61 |
| CN(C)S(=O)(=O)c1ccc(=O)n(CC2CCCCO2)c1 (stereo not given) | -8.58 |
| O=S(=O)(CCc1ccccc1)Nc1cc(Cl)ccn1 | -4.81 |
| Cc1ccc(NC2COC3(CCN(CC(C)C)CC3)C2)nn1 (stereo not given) | -1 |
| COCC(=O)N(C)Cc1ccc(F)c(F)c1 | -140 |
| CC(C)(O)CCc1cccc(C(=O)N2CCC3(CCOCC3)CC2)c1 | 1.14 |
| CC1(C)CC(N(Cc2ccccc2)Cc2c[nH]cn2)CC(C)(C)N1 | 5.28 |

| SMILES | cytotoxicity at 10 µM [%] |
| --- | --- |
| COc1ncccc1NC(=O)NCC1CC1 | -2.45 |
| N#CCCN(C(=O)COC1CCCC1)C1CC1 | -4.14 |
| CCc1ccc(C(NC(=O)CCS(C)(=O)=O)C(C)(C)C)o1 (stereo not given) | -3.58 |
| N[C@H]1CN(Cc2cnc(N3CCCC3)nc2)C[C@@H]1C1CC1 | -45.5 |
| COc1ncccc1CN1C[C@@H]2COC[C@]2(COCC(=O)N(C)C)C1 | 7.81 |
| CCN(C(c1cccnc1)c1cc(C)cc(C)c1)S(C)(=O)=O (stereo not given) | 2.88 |
| NC1CCCCN(Cc2cc(C3CCCCC3)no2)C1 (stereo not given) | -14.1 |
| COCCN(CCC#N)S(=O)(=O)c1cc(F)cc(F)c1 | -3.32 |
| CCc1nc(CN2CCOC(CN(CC)c3cccnn3)C2)cs1 (stereo not given) | 3.09 |
| O=c1cc(N2CCCCC2)cnn1Cc1noc(C2CCCO2)n1 (stereo not given) | -47.1 |
| COc1ccc(NC(=O)C2CC(=O)N(C)C2)cn1 (stereo not given) | -16.5 |
| Cn1ccnc1CN1CC[C@@H]2[C@@H](CCC(=O)N2CCc2c[nH]cn2)C1 | -5.68 |
| O=C([C@@H]1CCO[C@@H]2CCN(Cc3cccs3)C[C@H]21)N1CCCCO1 | 5.77 |
| CC(C)c1ccc(-n2ncc(C(=O)NCC3COC(C)(C)O3)c2N)cc1 (stereo not given) | -0.726 |
| Cc1ccc(C)c(NC(=O)N2CCC3(CC2)NC(=O)CC3C(=O)O)c1 (stereo not given) | 4.9 |
| O=S(=O)(c1cc(F)ccc1N1CC(n2cccn2)C1)C(F)(F)F | 11.3 |
| COCC(=O)N1CCC(c2cc(-c3ccc(N)nc3)cc(C)n2)CC1 | 2.06 |
| Cc1nc(CC(C)C)cc(C(=O)N2C[C@@H](N(C)C)[C@H](C(C)C)C2)n1 | 9.26 |
| CC(=O)OCC1CCCCN1C(=O)c1ccc(Cn2ccnc2)o1 (stereo not given) | -54.5 |
| O=C(NCC1CC1)C1CCC2(CCN(C(=O)c3cnccn3)CC2)O1 (stereo not given) | -9.28 |
| Cc1cnn(CC2CCCN2Cc2coc(-c3cccs3)n2)c1 (stereo not given) | -3.01 |
| COC(CNC(=O)C1CCN(S(C)(=O)=O)CC1)c1ccc(C)s1 (stereo not given) | -0.0506 |
